Measurements: ChEMBL document CHEMBL1146523, “Antimalarial dihydroisocoumarins produced by Geotrichum sp., an endophytic fungus of Crassocephalum crepidioides” (J Nat Prod, 2003)
Values after ≈ are worked out from the molar mass of the structure shown. Active and inactive are the calls of the source. No cut-off for these calls is given here.

How the values were obtained:
[1] = test system: Mycobacterium tuberculosis; test: Antimycobacterial activity against Mycobacterium tuberculosis H37Ra by microplate alamar blue assay; assay type: functional
Procedure, shortened: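 Growth inhibition of M. tuberculosis H37Ra in the Microplate Alamar Blue Assay. MIC read-out, with isoniazid and kanamycin sulfate as standard drugs.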

Plasmodium falciparum = test: Antimalarial activity against multidrug-resistant Plasmodium falciparum K1; assay type: functional, organism-based
Procedure, shortened: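 Multidrug-resistant P. falciparum K1 kept in continuous culture (Trager–Jensen). In vitro activity measured by the microculture radioisotope technique (Desjardins). IC50 read-out, with chloroquine diphosphate as the standard.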

Candida albicans = test: Antifungal activity against Candida albicans; assay type: functional, organism-based
Procedure, shortened: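 Candida albicans growth inhibition measured by a colorimetric method. IC50 read-out, with amphotericin B as the standard drug.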

`NC[C@H]1O[C@H](O[C@H]2[C@H](O)[C@@H](O[C@H]3O[C@H](CO)[C@@H](O)[C@H](N)[C@H]3O)[C@H](N)C[C@@H]2N)[C@H](O)[C@@H](O)[C@@H]1O.O=S(=O)(O)O` [KANAMYCIN SULFATE] showed an MIC [1] of 2.5 µg/mL.

`C/C=C/CC[C@@H]1Cc2cc(O)c(CCCC)c(O)c2C(=O)O1` gave an IC50 (Plasmodium falciparum) of 4.7 µg/mL (≈ 15.4 µM), an MIC [1] of 25 µg/mL (≈ 82.1 µM) and an IC50 (Candida albicans) of 19 µg/mL (≈ 62.4 µM).

For `C/C=C/CC[C@@H]1Cc2cc(O)c(C/C=C/C)c(O)c2C(=O)O1`, the Activity (Plasmodium falciparum) was “inactive”, the MIC [1] was 50 µg/mL (≈ 165 µM) and the Activity (Candida albicans) was “inactive”.

For `C[C@@H]1[C@H](O)[C@@H](C)/C=C/C=C/C=C/C=C/C=C/C=C/C=C/[C@H](O[C@@H]2O[C@H](C)[C@@H](O)[C@H](N)[C@@H]2O)C[C@@H]2O[C@](O)(C[C@@H](O)C[C@@H](O)[C@H](O)CC[C@@H](O)C[C@@H](O)CC(=O)O[C@H]1C)C[C@H](O)[C@H]2C(=O)O` [AMPHOTERICIN B], the IC50 (Candida albicans) was 0.01 µg/mL (≈ 0.0108 µM).

`CCCCC[C@@H]1Cc2cc(O)c(CCCC)c(O)c2C(=O)O1` was tested, and the IC50 (Plasmodium falciparum) was 2.6 µg/mL (≈ 8.49 µM), the Activity [1] was “inactive” and the IC50 (Candida albicans) was 33 µg/mL (≈ 108 µM).

In the case of `NNC(=O)c1ccncc1` [ISONIAZID], the MIC [1] is reported as 0.05 µg/mL (≈ 0.365 µM).
